For assay [1], the species on record is Rattus norvegicus. Kind of assay: Inhibition of […] lipid peroxidation in rat brain microsome. It counts as functional. The gist of the method: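 Rat brain microsomes (78000 g pellet) in KCl at 0.2 mg protein per ml. Medium: 50 mM Tris-HCl pH 6.8, 0.2 mM FeCl3, 1 mM KH2PO4, 0.5 mM ADP, preincubated 20 min at 37 °C ± compound. LPO started with 0.4 mM NADPH, run 20 min, stopped with TCA/HCl. TBA boiled 10 min, OD read at 535 nm. IC50 obtained by sigmoid fit of 7–9 concentrations, triplicates.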

The test system of the next assay is Brain. Briefly: Inhibition of Fe2+-induced lipid peroxidation in rat brain homogenate. It counts as functional, tissue-based. In outline:
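Whole rat brain homogenized in 9 vol ice-cold Krebs-Ringer/15 mM HEPES pH 7.4 with glucose, used fresh at 10 mg protein/ml. Preincubated with compound 20 min at 37 °C. LPO started with ferrous ammonium sulfate (200 µM Fe²⁺), run 20 min, stopped with TCA/HCl. TBA added to supernatant, boiled 20 min, OD read at 535 nm. IC50 obtained by sigmoid fit of 6–9 concentrations, triplicates.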

Assay [2] deals with Mus musculus. Briefly: Inhibition of diazepam-induced amnesia in NMRI mouse at 0.1 mg/kg, po by one-trial passive avoidance test. It counts as functional. In outline: (§1)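 Male NMRI mice, 25–28 g, 10 per group. Anterograde amnesia induced by diazepam 3 mg/kg i.p. 30 min before the acquisition trial. Test compound given orally (0.1 or 10 mg/kg) 1 h before acquisition. Readout is latency to enter the dark chamber. Percent restoration P% = (T_treated+DIA − T_placebo+DIA)/(T_placebo − T_placebo+DIA) × 100.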

Assay [3] has as its system Mus musculus. Briefly: Inhibition of diazepam-induced amnesia in NMRI mouse at 10 mg/kg, po by one-trial passive avoidance test. Format: functional. In outline:
as §1

Assay [4] deals with Rattus norvegicus. Kind of assay: Protective effect against diazepam-induced learning-deficit in Wistar rat at 5 mg/kg, po by water labyrinth test. It counts as functional. The gist of the method:
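Male Wistar rats, 200–220 g, 10 per group. Diazepam 5 mg/kg i.p. in 5% Tween 80, given 30 min before the first swim. Compound given orally at 5 mg/kg 1 h before the first daily trial. Four-day water-labyrinth task with three choice points in water at 24 °C: one pretraining day, then three trials per day. Directional turning errors counted, 12 if the platform was not found in 5 min. Percent restoration calculated; ANOVA with Duncan test.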

The subject of assay [5] is Mus musculus. Briefly: Effect on memory improvement in NMRI mouse at 10 mg/kg by passive avoidance test. It counts as functional, organism-based. Further details: dose 10 mg/kg. The gist of the method:
as §1

The source made the active and inactive calls. No cut-off for these calls is given here.

As for `CCOC(=O)C1=C[C@]2(CC)CCCN3CCc4c(n1c1ccccc41)[C@H]32`, the 50% inhibitory concentration (IC50) (commonly the concentration that inhibits the measured activity by half) was found to be 3.5 µM in the assay listed under Rattus norvegicus [1] and 14.4 µM in the assay on Brain.
Turning to `CCC(=O)OCCOC(=O)C1=C[C@@]2(CC)CCCN3CCc4c(n1c1ccccc41)[C@@H]32`, the inhibition in vivo (usually the share of the control response that was lost under treatment) at 0.1 mg/kg in the assay on Mus musculus [2] is 64%. Further, the IC50 in the assay filed under Rattus norvegicus [1] worked out at 4.4 µM; in the assay with Brain it was 15.8 µM. Also, the inhibition in vivo at 10 mg/kg with Mus musculus [3] worked out at 24%.
With `CC[C@]12C=C(C(=O)O)n3c4c(c5ccccc53)CCN(CCC1)[C@H]42`, the half-inhibitory concentration (IC50) is over 300 µM in the assay filed under Rattus norvegicus [1] and 258 µM in the assay on Brain.
In the assay listed under Rattus norvegicus [1], `CC[C@@]12C=C(C(=O)OCCO)n3c4c(c5ccccc53)CCN(CCC1)[C@H]42` came in with an IC50 of over 30 µM. In the assay with Rattus norvegicus [4], this compound displayed an Activity of 80.3%.
Consider `CC[C@@]12C=C(C(=O)OCCO)n3c4c(c5ccccc53)CCN(CCC1)[C@@H]42`, for which, in the assay on Mus musculus [2], the inhibition in vivo at 0.1 mg/kg was 74%. In addition, the concentration for half-maximal inhibition (IC50) was found to be 7 µM in the assay listed under Rattus norvegicus [1] and 13.7 µM in the assay on Brain. Moreover, the inhibition in vivo at 10 mg/kg with Mus musculus [3] is 65%. For the same compound, the Activity in the assay on Rattus norvegicus [4] is 81.1%. Further, the outcome in the assay with Mus musculus [5] was Active.
`CC[C@]12C=C(C(=O)OCCO)n3c4c(c5ccccc53)CCN(CCC1)[C@H]42` returned an inhibition in vivo at 0.1 mg/kg with Mus musculus [2] of 50%. Moreover, the 50% inhibitory concentration (IC50) came to 9.1 µM in the assay listed under Rattus norvegicus [1] and 13.6 µM in the assay with Brain. The compound also had an inhibition in vivo at 10 mg/kg in the assay on Mus musculus [3] of 56%. Further, the result in the assay with Mus musculus [5] was Active.
In the assay on Rattus norvegicus [4], `CC[C@@]12C=C(C(=O)O)n3c4c(c5ccccc53)CCN(CCC1)[C@H]42` gave an Activity of 66.7%.
With `CC[C@@]12C=C(C(=O)OCCOC(C)=O)n3c4c(c5ccccc53)CCN(CCC1)[C@@H]42`, at 0.1 mg/kg the inhibition in vivo in the assay on Mus musculus [2] was 79%. Besides, the half-maximal inhibitory concentration (IC50) in the assay listed under Rattus norvegicus [1] was determined as 3.6 µM; in the assay with Brain, 9.8 µM. For the same compound, the inhibition in vivo at 10 mg/kg in the assay with Mus musculus [3] stood at 100%. For the same compound, the result in the assay with Mus musculus [5] was Active.
`CC[C@@]12C=C(C(=O)[O-])n3c4c(c5ccccc53)CCN(CCC1)[C@@H]42.[Na+]`: the values for the half-inhibitory concentration (IC50) in the assay listed under Rattus norvegicus [1] and in the assay with Brain were over 300 µM and 238 µM, respectively. Further, the Activity in the assay on Rattus norvegicus [4] amounted to 71.3%.
With `Cc1cc(C(C)(C)C)c(O)c(C(C)(C)C)c1` [BUTYLATED HYDROXYTOLUENE], the results for the half-inhibitory concentration (IC50) in the assay filed under Rattus norvegicus [1] and in the assay with Brain were 3.2 µM and 6.2 µM, respectively.
`CC[C@@]12C=C(C(=O)OCCOC(=O)c3ccccc3)n3c4c(c5ccccc53)CCN(CCC1)[C@@H]42` showed an inhibition in vivo at 0.1 mg/kg in the assay with Mus musculus [2] of 0%. The figures for the half-maximal inhibitory concentration (IC50) in the assay filed under Rattus norvegicus [1] and with Brain were 3.8 µM and 18.2 µM, respectively. In the assay on Mus musculus [3], this compound gave an inhibition in vivo at 10 mg/kg of 0%.
Consider `CCC(=O)OCCOC(=O)C1=C[C@]2(CC)CCCN3CCc4c(n1c1ccccc41)[C@H]32`, for which, in the assay with Mus musculus [2], the inhibition in vivo at 0.1 mg/kg is 16%. The 50% inhibitory concentration (IC50) in the assay filed under Rattus norvegicus [1] was 5 µM; with Brain, 21 µM. At 10 mg/kg the inhibition in vivo in the assay on Mus musculus [3] was 4%.
For the compound `CC[C@]12C=C(C(=O)OCCOC(=O)c3ccc(Cl)cc3)n3c4c(c5ccccc53)CCN(CCC1)[C@H]42`, the results for the IC50 in the assay listed under Rattus norvegicus [1] and in the assay with Brain were 2.7 µM and 15.7 µM, respectively.
The matching figures for `Cc1c(C)c2c(c(C)c1O)CCC(C)(CCCC(C)CCCC(C)CCCC(C)C)O2` (racemic) [alpha-TOCHOPHEROL]: 273 µM and 35.7 µM.
The matching figures for `COC1=C(OC)C(=O)C(CCCCCCCCCCO)=C(C)C1=O` [IDEBENONE]: 1.3 µM and 31.5 µM.
Take `O=c1c(O)c(-c2ccc(O)c(O)c2)oc2cc(O)cc(O)c12` [QUERCETIN]: the IC50 in the assay listed under Rattus norvegicus [1] amounted to 8.5 µM; in the assay with Brain, 10.7 µM.
`CC[C@@]12C=C(C(=O)OCCOC(=O)c3ccc(Cl)cc3)n3c4c(c5ccccc53)CCN(CCC1)[C@@H]42`: testing at 0.1 mg/kg with Mus musculus [2] gave an inhibition in vivo of 3%. Also, the half-maximal inhibitory concentration (IC50) in the assay listed under Rattus norvegicus [1] turned out to be 2.7 µM; in the assay on Brain, 14.6 µM. Moreover, in the assay with Mus musculus [3], testing at 10 mg/kg gave an inhibition in vivo of 15%.
The like results for `CC[C@]12C=C(C(=O)OCCOC(=O)c3ccccc3)n3c4c(c5ccccc53)CCN(CCC1)[C@H]42` were, in that order, 23%, 3.4 µM, 14.8 µM and 16%.
As to `CCOC(=O)C1=C[C@@]2(CC)CCCN3CCc4c(n1c1ccccc41)[C@@H]32`, the figures for the IC50 in the assay listed under Rattus norvegicus [1] and in the assay on Brain were 3 µM and 13.4 µM, respectively.
With `CCOC(=O)C1=C[C@]2(CC)CCCN3CCc4c(n1c1ccccc41)[C@@H]32` [VINPOCETINE], in the assay with Mus musculus [2], the inhibition in vivo at 0.1 mg/kg is 0%. Further, the values for the 50% inhibitory concentration (IC50) in the assay filed under Rattus norvegicus [1] and with Brain were 137 µM and 209 µM, respectively. In the assay with Mus musculus [3], this compound returned an inhibition in vivo at 10 mg/kg of 100%. This compound displayed an Activity with Rattus norvegicus [4] of 56.6%.
Compound `CC[C@]12C=C(C(=O)OCCOC(C)=O)n3c4c(c5ccccc53)CCN(CCC1)[C@H]42` displayed an inhibition in vivo at 0.1 mg/kg in the assay on Mus musculus [2] of 72%. Also, the 50% inhibitory concentration (IC50) in the assay listed under Rattus norvegicus [1] worked out at 3.8 µM; in the assay on Brain it was 15.2 µM. 10 mg/kg produced 44% inhibition in vivo with Mus musculus [3]. In addition, the result in the assay on Mus musculus [5] was Active.
